Measured values: ChEMBL document CHEMBL1135616, “Synthesis of novel 4,1-benzoxazepine derivatives as squalene synthase inhibitors and their inhibition of cholesterol synthesis” (J Med Chem, 2002)

How the values were obtained:
Squalene synthase [1] = target: T1, Squalene synthase (Homo sapiens, UniProt P37268); experiment: Inhibition of squalene synthase from human hepatoma cells (HepG2)
T1 sequence (P37268 whole entry): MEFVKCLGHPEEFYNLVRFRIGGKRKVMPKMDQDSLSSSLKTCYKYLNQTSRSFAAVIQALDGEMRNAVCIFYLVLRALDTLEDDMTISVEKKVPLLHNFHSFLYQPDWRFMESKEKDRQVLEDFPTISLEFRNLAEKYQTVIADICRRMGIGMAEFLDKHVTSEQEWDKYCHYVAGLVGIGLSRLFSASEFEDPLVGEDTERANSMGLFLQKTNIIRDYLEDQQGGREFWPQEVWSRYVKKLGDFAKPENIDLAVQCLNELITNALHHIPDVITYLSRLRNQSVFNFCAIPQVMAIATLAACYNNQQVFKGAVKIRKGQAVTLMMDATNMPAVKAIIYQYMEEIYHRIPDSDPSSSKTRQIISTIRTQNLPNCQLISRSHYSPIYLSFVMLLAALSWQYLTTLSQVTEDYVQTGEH
Method in brief: (§1)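 Enzyme source: microsomes from HepG2 cells grown in DMEM/10% FBS, sonicated in phosphate/nicotinamide/MgCl2 buffer. Reaction contained 5 µM [1-3H]FPP, 1 mM NADPH, 5 mM MgCl2, 6 mM glutathione, 100 mM potassium phosphate pH 7.4, 2% DMSO final, 0.8 µg protein. Run 45 min at 37 °C. Chloroform-extracted [3H]squalene counted. IC50 from one run in duplicate.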

Rattus norvegicus [2] = experiment: In vivo inhibition of sterol synthesis in rats following 10 mg/kg p.o.; type: functional; conditions: for inhibition in vivo at 10 mg/kg: Rattus norvegicus, po
Method in brief: (§2)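 Oral dosing of 6-week-old male Wistar rats with test compound suspended in 0.5% methylcellulose. [14C]acetate (50 μCi/kg) given iv 1 h after the dose; animals killed 1 h later. Livers saponified and extracted with petroleum ether. Sterols precipitated with 0.5% digitonin in 50% ethanol (4 h, room temperature), then counted. Result is % inhibition vs control, mean ± SD (n = 6-10), Dunnett's test.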

Squalene synthase [3] = target: T1, Squalene synthase; experiment: Inhibitory activity against squalene synthase derived from human hepatoma cells (HepG2); method in brief: as §1
Rattus norvegicus [4] = experiment: Compound at a dose of 1 mg/kg was administered orally to 6 week old male Wistar rats and was evaluated for the inhibition of sterol synthesis; type: functional; conditions: route oral; method in brief: as §2
Rattus norvegicus [5] = organism: Rattus norvegicus; experiment: Concentration required for 50% inhibitory activity against cholesterol synthesis in rat liver; type: functional
Method in brief: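 In vivo hepatic sterol synthesis in 6-week-old male Wistar rats. Oral doses of 1, 3 and 10 mg/kg in 0.5% methylcellulose. [14C]acetate (50 μCi/kg) iv 1 h post-dose; killed 1 h later. Radioactivity of digitonin-precipitable liver sterols measured. ED50 is the oral dose giving 50% inhibition of sterol synthesis.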

Rattus norvegicus [6] = experiment: Compound at a dose of 3 mg/kg was dministered orally to 6 week old male Wistar rats and was evaluated for the inhibition of terol synthesis; type: functional; conditions: route oral; method in brief: as §2
Rattus norvegicus [7] = experiment: Compound was evaluated in vivo for its inhibitory activity against cholesterol synthesis in rat liver; type: functional; method in brief: as §2
Rattus norvegicus [8] = experiment: Compound at a dose of 3 mg/kg was administered orally to 6 week old male Wistar rats and was evaluated for the inhibition of sterol synthesis; type: functional; conditions: route oral; method in brief: as §2

Row | SMILES | IC50 (Squalene synthase [1]) | inhibition in vivo at 10 mg/kg (Rattus norvegicus [2]) | further results
1 | COc1cccc([C@H]2O[C@H](CC(=O)N3CCC(CCC(=O)O)CC3)C(=O)N(CC(C)(C)CO)c3ccc(Cl)cc32)c1OC | 61 nM | 76% | 
2 | COc1cccc([C@H]2O[C@H](CC(=O)N3CCC(CC(=O)O)CC3)C(=O)N(CC(C)(C)COCOC(=O)C(C)(C)C)c3ccc(Cl)cc32)c1OC |  | 43% | IC50 (Squalene synthase [3]): 471 nM
3 | COc1cccc([C@H]2O[C@H](CC(=O)NC(CC(C)C)C(=O)O)C(=O)N(CC(C)(C)CO)c3ccc(Cl)cc32)c1OC (stereo partly specified) | 28 nM | 14% | 
4 | CCCC(=O)OCC(C)(C)CN1C(=O)[C@@H](CC(=O)N2CCC(CC(=O)O)CC2)O[C@H](c2cccc(OC)c2OC)c2cc(Cl)ccc21 | 93 nM | 30% | 
5 | COc1cccc([C@H]2O[C@H](CC(=O)N3CCC(CCCC(=O)O)CC3)C(=O)N(CC(C)(C)CO)c3ccc(Cl)cc32)c1OC | 70 nM | 87% | 
6 | COc1cccc([C@H]2O[C@H](CC(=O)N3CCC(C(=O)O)CC3)C(=O)N(CC(C)(C)CO)c3ccc(Cl)cc32)c1OC |  | 26% | 
7 | COc1cccc([C@H]2O[C@H](CC(=O)N(C)CC(=O)O)C(=O)N(CC(C)(C)CO)c3ccc(Cl)cc32)c1OC | 18 nM | -1% | 
8 | CCC(=O)OCC(C)(C)CN1C(=O)[C@@H](CC(=O)N2CCC(CC(=O)O)CC2)O[C@H](c2cccc(OC)c2OC)c2cc(Cl)ccc21 | 87 nM | 40% | 
9 | COc1cccc([C@H]2O[C@H](CC(=O)N3CCC(CC(=O)O)CC3)C(=O)N(CC(C)(C)COC(C)=O)c3ccc(Cl)cc32)c1OC [LAPAQUISTAT ACETATE] | 78 nM | 81% | inhibition in vivo at 1 mg/kg (Rattus norvegicus [4]): 31%; ED50 (Rattus norvegicus [5]): 2.9 mg/kg; inhibition in vivo at 3 mg/kg (Rattus norvegicus [6]): 42%
10 | COc1cccc([C@H]2O[C@H](CC(=O)[O-])C(=O)N(CC(C)(C)C)c3ccc(Cl)cc32)c1OC.[Na+] |  |  | ED50 (Rattus norvegicus [7]): 3 mg/kg
11 | COc1cccc([C@H]2O[C@H](CC(=O)N3CCC(CC(=O)O)CC3)C(=O)N(CC(C)(C)CO)c3ccc(Cl)cc32)c1OC | 45 nM | 77% | inhibition in vivo at 1 mg/kg (Rattus norvegicus [4]): 11%; ED50 (Rattus norvegicus [5]): 6.8 mg/kg; Inhibition (Rattus norvegicus [2]; route oral, 10 mg/kg): 64%; inhibition in vivo at 3 mg/kg (Rattus norvegicus [8]): 20%
12 | COc1cccc([C@H]2O[C@H](CC(=O)NCCCCC(=O)O)C(=O)N(CC(C)(C)CO)c3ccc(Cl)cc32)c1OC | 38 nM | 50% | 
13 | COc1cccc([C@H]2O[C@H](CC(=O)NCCC(=O)O)C(=O)N(CC(C)(C)CO)c3ccc(Cl)cc32)c1OC | 15 nM | 19% | 
14 | COc1cccc([C@H]2O[C@H](CC(=O)N[C@@H](C)C(=O)O)C(=O)N(CC(C)(C)CO)c3ccc(Cl)cc32)c1OC | 21 nM | 14% | 
15 | COc1cccc([C@H]2O[C@H](CC(=O)N3CCC(CC(=O)O)CC3)C(=O)N(CC(C)(C)COC(=O)C(C)C)c3ccc(Cl)cc32)c1OC |  | 34% | IC50 (Squalene synthase [3]): 89 nM
16 | COc1cccc([C@H]2O[C@H](CC(=O)N[C@H](C)C(=O)O)C(=O)N(CC(C)(C)CO)c3ccc(Cl)cc32)c1OC | 18 nM | 31% | 
17 | COc1cccc([C@H]2O[C@H](CC(=O)NCCCC(=O)O)C(=O)N(CC(C)(C)CO)c3ccc(Cl)cc32)c1OC | 32 nM | 59% | 
18 | COc1cccc([C@H]2O[C@H](CC(=O)NCC(=O)O)C(=O)N(CC(C)(C)CO)c3ccc(Cl)cc32)c1OC | 15 nM | 14% | 
